Experimental data reported in ChEMBL document CHEMBL1157991, “Novel anti-HIV lancilactone C and related triterpenes from Kadsura lancilimba” (J Nat Prod, 1999).
Values after ≈ are worked out from the molar mass of the structure shown. Active and inactive are the calls of the source.

Experiments:
[1] = test system: Human immunodeficiency virus 1; experiment: Antiviral activity against HIV1 3B infected in human H9 T cells after 4 days by ELISA; assay type: functional, organism-based; details: for EC50: Human immunodeficiency virus 1, 3B, H9, 96 h
In short: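 H9 T cells kept in RPMI 1640 with 10% fetal calf serum at 37 °C, 5% CO2, used in log phase. Infected with HIV-1 IIIB (MOI 0.1-0.01 IU/cell) for 1 h, washed, and seeded at 4 × 10^5 cells/mL with compound diluted in medium. After 4 days at 37 °C, p24 in medium was read by sandwich ELISA (cutoff 12.5 pg/mL) against a p24 standard curve. EC50 was derived.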

[2] = test system: H9; experiment: Cytotoxicity against human H9 cells; assay type: cell-based
In short: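 Uninfected H9 T cells (log phase, RPMI 1640 + 10% FCS) were seeded at 4 × 10^5 cells/mL with compound diluted in medium and kept 4 days at 37 °C, 5% CO2. Cell density was counted by Coulter counter and IC50 was derived.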

[3] = Therapeutic index, ratio of IC50 for human H9 cells to EC50 for HIV1 3B; assay type: cell-based; details: H9 cells infected with HIV-1 3B, read-out: TI

| SMILES | Activity [1] | IC50 [2] | EC50 [1] | selectivity ratio [3] |
| --- | --- | --- | --- | --- |
| CC1=CC[C@@H]([C@@H](C)[C@H]2CC[C@@]3(C)[C@@H]4C[C@@H](O)[C@H]5C(C)(C)OC(=O)C=C[C@@]56C[C@@]46CC[C@]23C)OC1=O [KADSULACTONE A] | inactive | 8.6 µg/mL (≈ 17.8 µM) |  |  |
| CC1=CC[C@@H]([C@@H](C)[C@H]2CC[C@@]3(C)C4=C(C=C5C=CC(=O)OC(C)(C)[C@@H]5[C@H](O)C4)CC[C@]23C)OC1=O [LANCILACTONE A] | inactive | 14.3 µg/mL (≈ 29.8 µM) |  |  |
| CC1=CC[C@@H]([C@@H](C)[C@H]2CC[C@@]3(C)C4=C(C=C5C=CC(=O)OC(C)(C)[C@@H]5C=C4)CC[C@]23C)OC1=O [LANCILACTONE B] | inactive | 7.1 µg/mL (≈ 15.3 µM) |  |  |
| CC1=CC[C@@H]([C@@H](C)[C@H]2CC[C@@]3(C)C4=C(C=C(CCC(=O)O)C(=C(C)C)C=C4)CC[C@]23C)OC1=O [LANCILACTONE C] |  | > 100 µg/mL | 1.4 µg/mL (≈ 3.01 µM) | > 71.4 |
| Cc1cn([C@H]2C[C@H](N=[N+]=[N-])[C@@H](CO)O2)c(=O)[nH]c1=O [ZIDOVUDINE] |  |  | 0.045 µg/mL (≈ 0.168 µM) |  |
